APJ agonist: agonists of human apelin receptor APJ, primary screen, CHO-K1 cells, PathHunter beta-arrestin, luminescence; P35414; 0% DMSO wells, 100% apelin; activation, % at 20 µM; hit rate 0.11% among 330,000;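 active means activation more than six SD over the plate average, tested at 20 µM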
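Assay system – PathHunter CHO-K1 APJ (AGTRL-1) beta-arrestin reporter cells · Compound – one dose, 20 µM compound, 1% DMSO · Timing – compound 90 min 25 °C, reagent 1 h · Measured by – luminescence from split beta-galactosidase complementation, Galacton Star/Emerald II substrate · Measure – beta-arrestin recruitment to APJ as agonist activity, luminescent signal · Benchmarks – DMSO vs Apelin-13 10 nM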
CXCR6 block: CXCR6 receptor inhibitors, primary screen, cell-based, beta-arrestin, luminescence, CHO-K1 PathHunter, 1536-well; hit rate 0.36% among 360,000; C-X-C chemokine receptor type 6 (Homo sapiens), O00574; inhibition, % at 20 µM; in the data active means inhibition above about 34%, passing the limit was not always enough;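 further: antagonist mode with CXCL16 agonist at 10 nM final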
Target sequence (O00574 whole entry, looked up): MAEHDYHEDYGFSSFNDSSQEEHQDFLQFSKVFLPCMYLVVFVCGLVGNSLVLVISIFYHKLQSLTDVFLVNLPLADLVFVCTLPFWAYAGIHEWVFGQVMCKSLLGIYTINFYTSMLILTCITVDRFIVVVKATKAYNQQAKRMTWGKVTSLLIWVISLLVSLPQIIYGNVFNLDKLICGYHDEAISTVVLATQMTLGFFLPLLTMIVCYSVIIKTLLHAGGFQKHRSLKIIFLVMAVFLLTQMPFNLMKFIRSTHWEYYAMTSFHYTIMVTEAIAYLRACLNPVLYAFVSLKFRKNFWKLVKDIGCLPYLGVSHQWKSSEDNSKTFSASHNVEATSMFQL
CCR6 antag: CCR6 receptor antagonists, primary screen, cell-based, CHO-K1, luminescence, beta-arrestin, uHTS. CHO-K1 CCR6 PathHunter beta-arrestin, CCL20-stimulated. hit rate 0.49% among 340,000. inhibition, % at 20 µM. AID 493098, 2011;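 active means compounds whose inhibition of the agonist-driven luminescence signal at 20 µM reaches about 50%, limit read from the data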;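 further: cells stimulated with CCL20 at 14 nM final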
iPSC survival up: enhancers of single-cell hiPSC survival, primary screen, ATPlite luminescence; 100% = ROCK inhibitor wells, 0% = DMSO; survival enhancement, % at 20 µM; hit rate 0.044% among 360,000; AID 602274, 2012; in the data active means survival enhancement above about 18%;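 further: cells exposed to compounds for 16 hours before the ATP read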
APJ antagonist: antagonists of human apelin receptor APJ, primary screen, CHO-K1 cells, beta-arrestin complementation, luminescence. P35414. inhibition, % at 20 µM. hit rate 0.32% among 330,000;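 active means inhibition above about 40% at 20 µM, limit read from the data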;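 further: cells challenged with 10 nM apelin-13 agonist together with compound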
EBI2 block: EBI2 receptor antagonists, beta-arrestin recruitment, primary screen, cell-based, luminescence, 7a,25-OHC stimulation, uHTS; inhibition, % at 5 µM; 7a,25-OHC stimulated; hit rate 0.81% among 360,000; G-protein coupled receptor 183 (Homo sapiens), P32249; in the data active means inhibition above about 38%;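 further: enzyme fragment complementation signal reports receptor beta-arrestin coupling in cells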
Target sequence (P32249 whole entry, looked up, the tested form may be a part): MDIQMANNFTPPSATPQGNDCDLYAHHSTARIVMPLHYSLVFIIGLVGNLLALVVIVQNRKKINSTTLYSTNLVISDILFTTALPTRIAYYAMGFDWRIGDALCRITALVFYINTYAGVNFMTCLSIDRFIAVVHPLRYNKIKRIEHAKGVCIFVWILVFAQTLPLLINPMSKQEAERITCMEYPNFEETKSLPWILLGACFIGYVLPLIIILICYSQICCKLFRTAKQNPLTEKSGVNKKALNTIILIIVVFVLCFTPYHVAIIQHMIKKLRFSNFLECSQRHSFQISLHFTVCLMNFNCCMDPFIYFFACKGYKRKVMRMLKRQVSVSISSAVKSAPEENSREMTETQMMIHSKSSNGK
EBI2 antag conf: EBI2 antagonist hit retest, beta-arrestin, confirmation, cell-based, single concentration, luminescence, 7a,25-OHC stimulation | shares compounds with EBI2 block | 7a,25-OHC antagonism | hit rate 29% among 2,400 | inhibition, % at 5 µM;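 active means inhibition of at least 50%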
EBI2 agonist: EBI2 agonist activity of antagonist hits, confirmation, counter-screen for EBI2 antagonist project, cell-based, single concentration, agonist mode, luminescence; shares compounds with EBI2 block; EBI2-expressing cells, 60 min; 0% vehicle, 100% 7α,25-dihydroxycholesterol control; activation, % at 5 µM; 2,400 tested, under 10 active;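 active means activation of at least 50%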
bGal cs: E. coli beta-galactosidase enzyme inhibition, confirmation, counter-screen for EBI2 antagonist project, biochemical, luminescence, single concentration; shares compounds with EBI2 block; purified beta-galactosidase, luminescent Galacton Star, 15 min; inhibition, % at 5 µM; hit rate 1% among 2,400;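 active means replicate-average signal at least 3 plate SD below neutral wells, shown as high inhibition, flagging enzyme-inhibiting false positives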;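 further: higher means stronger loss of beta-gal luminescence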
Of the large screens only hits and unclear results are named; the others gave an inactive call (follow-up assays come after a bar, where shown). This is a sample that favours compounds with a hit; in the whole collection about 1.5% have one here.

O=C(NCCCn1ccnc1)c1cc(Cl)cc(Cl)c1	none
CCNC1=C(Cl)C(=O)c2ccccc2C1=O	none
COc1ccc(OCc2nc(C#N)c(N3CCN(c4ccc(OC)cc4)CC3)o2)cc1	EBI2 block 43.6 | EBI2 antag conf inactive | EBI2 agonist inactive | bGal cs inactive
COc1ccc(N2CCN(C(=O)c3cc4c(s3)-c3ccccc3OC4)CC2)cc1	EBI2 block 80.0 | EBI2 antag conf 67.1 | EBI2 agonist inactive | bGal cs inactive
COc1ccc(-c2cc(CCC(=O)N3CCN(c4cc(C)ccc4C)CC3)[nH]n2)cc1	none (no result: APJ agonist, APJ antagonist)
Cc1ccc(Nc2nnc(SCC3CCCCO3)s2)cc1 (stereo not drawn)	EBI2 block 59 | EBI2 antag conf inactive | EBI2 agonist inactive | bGal cs inactive
CCNC(=S)Nc1ccc(OCC)cc1	none
CCN(CC(=O)Nc1c(F)cccc1F)C(=O)C1COc2ccccc2O1 (stereo not drawn)	none
Cc1c(C(=O)N2CCN(C(c3ccccc3)c3ccccc3)CC2)oc2ccccc12	EBI2 block 87 | EBI2 antag conf inactive | EBI2 agonist inactive | bGal cs inactive
CCN(CC)S(=O)(=O)c1ccc(Nc2ccc(-c3ccc4c(c3)OCCO4)nn2)cc1	EBI2 block 49 | EBI2 antag conf inactive | EBI2 agonist inactive | bGal cs inactive
C=CCNC(=S)N/N=C/c1cn(-c2ccccc2)nc1-c1ccc(OC)cc1	EBI2 block 45 | EBI2 antag conf inactive | EBI2 agonist inactive | bGal cs inactive
O=C(NCc1ccccc1)C(c1ccc(F)cc1)N1CCN(c2ccccc2F)CC1 (stereo not drawn)	none (no result: APJ agonist, CXCR6 block, CCR6 antag, iPSC survival up, APJ antagonist)
CCOc1ccc(N(CC(=O)NCCOc2ccc(C)cc2)S(=O)(=O)c2ccccc2)cc1	EBI2 block 91 | EBI2 antag conf 65 | EBI2 agonist inactive | bGal cs inactive
O=C(COC(=O)c1cc(S(=O)(=O)N2CCCCC2)ccc1N1CCOCC1)c1ccccc1Cl	EBI2 block 48.1 (no result: APJ agonist, CCR6 antag, APJ antagonist) | EBI2 antag conf 65.0 | EBI2 agonist inactive | bGal cs inactive
Cc1ccc(-c2nnc(/C=C/c3ccccc3)o2)cc1	EBI2 block 49 | EBI2 antag conf inactive | EBI2 agonist inactive | bGal cs inactive
Cc1ccccc1S(=O)(=O)Cc1ccc(C(=O)NCCCN2CCC(C)CC2)o1	none
Cc1ccc(C)c(NC(=O)CCc2nnc3ccc(NCc4ccco4)nn23)c1	none
CCOc1ccc(NC(=S)Nc2ccc(OCC)cc2)cc1	EBI2 block 80 | EBI2 antag conf 62 | EBI2 agonist inactive | bGal cs inactive
CCCNC(=O)c1cc2c(c(-c3cccc(-c4ccc(F)cc4)c3)n1)[C@H](CCO)N(S(=O)C(C)(C)C)C2 (stereo partly drawn)	EBI2 block 61 (no result: APJ agonist, CCR6 antag, APJ antagonist) | EBI2 antag conf inactive | EBI2 agonist inactive | bGal cs inactive
CN(C)C(=O)c1ccc(N=Nc2c(O)c3ccccc3[nH]c2=O)cc1	none (no result: APJ agonist, APJ antagonist)
COc1ccc(N2CCN(C(=O)c3cc(-c4ccc(F)cc4)[nH]c3C)CC2)cc1	EBI2 block 93 | EBI2 antag conf 62 | EBI2 agonist inactive | bGal cs inactive
COc1ccc2c(C)c(C(=O)N3CCN(Cc4ccccc4)CC3)oc2c1	EBI2 block 45 | EBI2 antag conf inactive | EBI2 agonist inactive | bGal cs inactive
CCOc1ccc(Br)cc1S(=O)(=O)Nc1ccc(C(=O)Nc2ccc(C)cc2)cc1	EBI2 block 56 | EBI2 antag conf inactive | EBI2 agonist inactive | bGal cs inactive
CC(C)c1ccc(C(C)NCCS(=O)(=O)c2ccc(Cl)cc2)cc1 (stereo not drawn)	EBI2 block 72.3 | EBI2 antag conf inactive | EBI2 agonist inactive | bGal cs inactive
O=C(Nc1cnn(Cc2ccc(Cl)c(Cl)c2)c1)C12CC3CC(CC(C3)C1)C2	EBI2 block 41.5 | EBI2 antag conf inactive | EBI2 agonist inactive | bGal cs inactive
COc1ccc(Cl)cc1NC(=O)CCc1nnc2ccc(N3CCN(C)CC3)nn12	none
COc1cccc(CN2C(=O)C(C)N(C(=O)c3ccccc3)c3ccccc32)c1 (stereo not drawn)	none
Cc1cc2oc(=O)cc(CN(Cc3ccccc3)Cc3ccccc3)c2cc1Cl	EBI2 block 52 (no result: APJ agonist, CCR6 antag, APJ antagonist) | EBI2 antag conf 51 | EBI2 agonist inactive | bGal cs inactive
O=C(CSc1ccc2nc(-c3ccccc3)cn2n1)NCC1CCCO1 (stereo not drawn)	none
Cn1nnc2c[n+](CC(=O)c3ccc4ccccc4c3)cc(Br)c21	EBI2 block 66 | EBI2 antag conf 67 | EBI2 agonist inactive | bGal cs inactive
COc1ccccc1N1CCN(C(=O)COc2ccc(C)cc2Br)CC1	EBI2 block 50 | EBI2 antag conf inactive | EBI2 agonist inactive | bGal cs inactive
O=C(Nc1ccc(Cl)c(Cl)c1)C1CCN(C(=O)c2ccco2)CC1	none
Fc1ccc(COc2ccc(Br)cc2CNCc2ccncc2)cc1	none
CC(C)C[C@H]1CN(CCCC[C@@H]2CNC(=O)C(=O)N2CC2CCCCC2)C(=O)C(=O)N1CCC1CCCCC1	none (no result: APJ agonist, CCR6 antag, APJ antagonist)
O=C(Nc1cc2c3c(c1)CC(=O)N3CCC2)C1CC1	none
CCc1ccc(CCC(=O)N2CCN(S(=O)(=O)c3ccc(Br)cc3)CC2)cc1	EBI2 block 88.3 (no result: APJ agonist, CCR6 antag, APJ antagonist) | EBI2 antag conf 52.3 | EBI2 agonist inactive | bGal cs inactive

Assay outcomes: PubChem, Sanford-Burnham Center for Chemical Genomics
